Test results published in ChEMBL document CHEMBL5257161, “Mycobacterium tuberculosis CitA activity is modulated by cysteine oxidation and pyruvate binding” (RSC Med Chem, 2023).

Columns and labels:
[1] = substrate: O=C(O)CC(=O)C(=O)O; assay: Binding affinity to Mycobacterium tuberculosis wild type CitA expressed in Escherichia coli cells assessed as apparent Km by Michaelis-Menten analysis
Method in brief: (§1)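 His-tagged CitA (wild type or variant) was expressed in E. coli, purified by cobalt affinity and size exclusion, then dialysed against 20 mM Tris pH 8.0. Activity was measured by DTNB (300 μM) thiol detection of released CoA at 412 nm, with OAA and AcCoA substrates and 10 nM enzyme, in 50 mM Tris pH 8.0 at 25 °C. A no-enzyme control was run. Triplicate runs were fitted to Michaelis–Menten.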

[2] = substrate: O=C(O)CC(=O)C(=O)O; assay: Binding affinity to Mycobacterium tuberculosis wild type CitA expressed in Escherichia coli cells assessed as Vmax by Michaelis-Menten analysis; method in brief: as §1
[3] = substrate: O=C(O)CC(=O)C(=O)O; assay: Binding affinity to Mycobacterium tuberculosis wild type CitA expressed in Escherichia coli cells assessed as catalytic constant by Michaelis-Menten analysis; method in brief: as §1
[4] = substrate: O=C(O)CC(=O)C(=O)O; assay: Binding affinity to Mycobacterium tuberculosis wild type CitA expressed in Escherichia coli cells assessed as Kcat/Km by Michaelis-Menten analysis; method in brief: as §1

B1: Putative citrate synthase 2 (Mycobacterium tuberculosis), P9WPD3 (protein)
chain: MTVVPENFVPGLDGVVAFTTEIAEPDKDGGALRYRGVDIEDLVSQRVTFGDVWALLVDGNFGSGLPPAEPFPLPIHSGDVRVDVQAGLAMLAPIWGYAPLLDIDDATARQQLARASVMALSYVAQSARGIYQPAVPQRIIDECSTVTARFMTRWQGEPDPRHIEAIDAYWVSAAEHGMNASTFTARVIASTGADVAAALSGAIGAMSGPLHGGAPARVLPMLDEVERAGDARSVVKGILDRGEKLMGFGHRVYRAEDPRARVLRAAAERLGAPRYEVAVAVEQAALSELRERRPDRAIETNVEFWAAVVLDFARVPANMMPAMFTCGRTAGWCAHILEQKRLGKLVRPSAIYVGPGPRSPESVDGWERVLTTA
- Km [1]: 14.3 µM
- Vmax [2]: 3.4 µM/min
- kcat [3]: 5.67 s⁻¹
- kcat/Km [4]: 400000 M⁻¹ s⁻¹
